Assay results reported in ChEMBL document CHEMBL1133173, “Isoxazolines as potent antagonists of the integrin alpha(v)beta(3)” (J Med Chem, 2000).

Molecular target: Integrin alpha-V/beta-3 (Homo sapiens, UniProt P05106+P06756)
Experiment: Inhibition of vitronectin receptor (alpha V beta 3), expressed on human 293 cells, binding to immobilized fibrinogen
Type: cell-based, HEK293
In short: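 Human 293 cells stably transfected with human β3 plus a lacZ reporter (293β3z clone). Cells at 10⁶ viable cells/mL in MCDB131/20 mM HEPES pH 7.0 with 0.2% DMSO are preincubated with compound for 15 min at 37 °C. They are then added at 10⁵ cells/well to glycine-purified human fibrinogen-coated, BSA-blocked wells for 1 h at 37 °C, 5% CO₂. Adherent cells are lysed and β-galactosidase is read by chemiluminescence against a purified enzyme standard curve. Nonspecific binding is defined with 1 μM of a reference antagonist.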

Chain of Integrin alpha-V/beta-3 (P05106 27-788 limits assumed): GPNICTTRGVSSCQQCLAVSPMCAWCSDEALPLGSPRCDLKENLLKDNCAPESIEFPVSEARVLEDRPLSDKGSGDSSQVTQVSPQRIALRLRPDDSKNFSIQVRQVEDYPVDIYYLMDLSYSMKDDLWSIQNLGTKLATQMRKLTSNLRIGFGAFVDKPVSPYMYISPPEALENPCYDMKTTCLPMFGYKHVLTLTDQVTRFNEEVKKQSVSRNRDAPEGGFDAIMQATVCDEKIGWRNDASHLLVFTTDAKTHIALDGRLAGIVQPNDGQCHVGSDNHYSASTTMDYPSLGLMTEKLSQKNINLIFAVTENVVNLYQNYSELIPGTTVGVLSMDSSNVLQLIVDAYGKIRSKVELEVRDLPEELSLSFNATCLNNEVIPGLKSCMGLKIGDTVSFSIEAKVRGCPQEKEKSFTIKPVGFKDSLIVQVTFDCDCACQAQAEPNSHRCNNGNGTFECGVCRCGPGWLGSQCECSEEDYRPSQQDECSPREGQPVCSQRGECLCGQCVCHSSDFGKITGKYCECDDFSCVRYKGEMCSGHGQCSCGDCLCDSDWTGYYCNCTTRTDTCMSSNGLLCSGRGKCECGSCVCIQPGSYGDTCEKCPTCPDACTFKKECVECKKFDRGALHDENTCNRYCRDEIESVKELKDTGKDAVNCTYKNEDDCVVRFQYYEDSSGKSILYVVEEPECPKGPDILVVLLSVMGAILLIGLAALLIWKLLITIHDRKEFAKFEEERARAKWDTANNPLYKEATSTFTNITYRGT
Chain of Integrin alpha-V/beta-3 (P06756 31-889 limits assumed): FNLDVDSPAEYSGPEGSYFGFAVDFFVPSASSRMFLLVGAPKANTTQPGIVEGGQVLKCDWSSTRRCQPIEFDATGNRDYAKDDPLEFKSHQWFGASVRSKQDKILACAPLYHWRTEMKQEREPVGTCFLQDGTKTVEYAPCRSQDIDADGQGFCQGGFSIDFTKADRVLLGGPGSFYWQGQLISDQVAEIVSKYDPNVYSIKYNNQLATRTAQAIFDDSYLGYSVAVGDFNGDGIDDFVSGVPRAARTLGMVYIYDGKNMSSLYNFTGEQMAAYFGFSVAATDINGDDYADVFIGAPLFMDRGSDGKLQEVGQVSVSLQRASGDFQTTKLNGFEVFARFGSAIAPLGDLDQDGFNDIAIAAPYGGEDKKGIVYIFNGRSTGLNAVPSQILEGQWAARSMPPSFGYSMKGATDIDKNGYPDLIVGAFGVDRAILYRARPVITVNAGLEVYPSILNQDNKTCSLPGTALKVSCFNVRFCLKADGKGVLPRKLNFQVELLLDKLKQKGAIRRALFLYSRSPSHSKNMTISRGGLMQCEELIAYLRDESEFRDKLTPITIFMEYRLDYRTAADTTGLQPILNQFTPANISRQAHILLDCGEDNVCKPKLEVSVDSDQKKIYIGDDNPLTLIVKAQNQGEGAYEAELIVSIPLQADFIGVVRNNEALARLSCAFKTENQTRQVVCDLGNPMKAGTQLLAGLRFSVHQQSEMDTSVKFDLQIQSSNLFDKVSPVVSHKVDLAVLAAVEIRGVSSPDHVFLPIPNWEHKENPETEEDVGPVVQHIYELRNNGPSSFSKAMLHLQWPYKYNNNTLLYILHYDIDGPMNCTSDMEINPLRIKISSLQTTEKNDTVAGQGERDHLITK
Chain of Integrin alpha-V/beta-3 (P06756 891-1048 limits assumed): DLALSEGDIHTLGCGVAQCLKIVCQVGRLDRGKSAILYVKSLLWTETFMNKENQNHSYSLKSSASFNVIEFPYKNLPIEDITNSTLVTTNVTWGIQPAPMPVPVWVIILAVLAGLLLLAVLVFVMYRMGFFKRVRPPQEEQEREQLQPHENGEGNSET

Going from `Cc1cc(C)c(S(=O)(=O)N[C@@H](CNC(=O)C2=NOC(CCCCNc3ncc[nH]3)C2)C(=O)O)c(C)c1` (stereo not given in full) to `Cc1cc(C)c(S(=O)(=O)N[C@H](CNC(=O)C2=NOC(CCCCNc3ncc[nH]3)C2)C(=O)O)c(C)c1` (stereo not given in full), the IC50 rises from 15 nM to 2800 nM (190-fold). The first is the more potent here.

Compared with `Cc1cc(-c2ccccc2)cc(C)c1S(=O)(=O)N[C@@H](CNC(=O)C1=NOC(CCCCNc2ncc[nH]2)C1)C(=O)O` (stereo not given in full), `O=C(NC[C@H](NS(=O)(=O)c1c(Cl)cc(-c2ccccc2)cc1Cl)C(=O)O)C1=NOC(CCCCNc2ncc[nH]2)C1` (stereo not given in full) is 1.9-fold lower in IC50: 8.8 nM for the first, 4.6 nM for the second.

Going from `Cc1cc(C)c(S(=O)(=O)N[C@@H](CNC(=O)C2=NOC(CCCc3c[nH]c(N)n3)C2)C(=O)O)c(C)c1` (stereo not given in full) to `Cc1cc(C)c(S(=O)(=O)N[C@@H](CNC(=O)C2=NOC(CCCc3cccc(N)n3)C2)C(=O)O)c(C)c1` (stereo not given in full), the IC50 falls from 46 nM to 26 nM (1.8-fold).

First: Cc1cccc(Cl)c1S(=O)(=O)N[C@@H](CNC(=O)C1=NOC(CCCCNc2ncc[nH]2)C1)C(=O)O (stereo not given in full)
Second: O=C(NC[C@H](NS(=O)(=O)c1c(Cl)cccc1Cl)C(=O)O)C1=NOC(CCCCNc2ncc[nH]2)C1 (stereo not given in full)
The IC50 of the first is 2.5-fold lower: 7.1 nM for the first, 18 nM for the second.

`Cc1cc(C)c(S(=O)(=O)N[C@@H](CNC(=O)C2=NOC(CCCCNc3cc4ccccc4cn3)C2)C(=O)O)c(C)c1` (stereo not given in full) and `Cc1cc(C)c(S(=O)(=O)N[C@@H](CNC(=O)C2=NOC(CCCCNc3nccc4ccccc34)C2)C(=O)O)c(C)c1` (stereo not given in full) cannot be ordered by IC50: greater than 1000 nM for the first, greater than 1000 nM for the second.

Going from `N[C@@H](CNC(=O)C1=NOC(CCCCNc2ncc[nH]2)C1)C(=O)O` (stereo not given in full) to `O=C(NC[C@H](NS(=O)(=O)c1ccccc1)C(=O)O)C1=NOC(CCCCNc2ncc[nH]2)C1` (stereo in doubt; 3cc), the IC50 falls from greater than 1000 nM to 10.6 nM.

Compared with `O=C(NC[C@H](NS(=O)(=O)c1cccc2ccccc12)C(=O)O)C1=NOC(CCCCNc2ccccn2)C1` (stereo not given in full), `O=C(NC[C@H](NS(=O)(=O)c1cccc2ccccc12)C(=O)O)C1=NOC(CCCCNc2ncc[nH]2)C1` (stereo not given in full) is 3.1-fold lower in IC50: 160 nM for the first, 51 nM for the second.

First: O=C(NC[C@H](NS(=O)(=O)c1ccccc1)C(=O)O)C1=NOC(CCCCNc2ncc[nH]2)C1 (stereo in doubt; 3q)
Second: O=C(NC[C@H](NS(=O)(=O)c1ccc(-c2ccccc2)cc1)C(=O)O)C1=NOC(CCCCNc2ncc[nH]2)C1 (stereo not given in full)
The IC50 of the first is 3.6-fold lower: 66 nM for the first, 240 nM for the second.

`Cc1cc(-c2ccccc2)cc(C)c1S(=O)(=O)N[C@@H](CNC(=O)C1=NOC(CCCCNc2ccccn2)C1)C(=O)O` (stereo not given in full) and `Cc1cc(C)c(S(=O)(=O)N[C@@H](CNC(=O)C2=NOC(CCCCNc3ccccn3)C2)C(=O)O)c(C)c1` (stereo not given in full) are within 1.5-fold of each other in IC50: 44 nM for the first, 54 nM for the second.

Going from `Cc1cc(C)c(S(=O)(=O)N[C@@H](CNC(=O)C2=NOC(CCCCN=C(N)N)C2)C(=O)O)c(C)c1` (stereo not given in full) to `Cc1cc(C)c(S(=O)(=O)N[C@@H](CNC(=O)C2=NOC(CCCCNC(N)=O)C2)C(=O)O)c(C)c1` (stereo not given in full), the IC50 rises from 169 nM to greater than 1000 nM. The first is the more potent here.

First: Cc1cc(C)c(S(=O)(=O)N[C@@H](CNC(=O)C2=NOC(CCCCNS(N)(=O)=O)C2)C(=O)O)c(C)c1 (stereo not given in full)
Second: Cc1cc(C)c(S(=O)(=O)N[C@@H](CNC(=O)C2=NOC(CCCCNC3=NCCN3)C2)C(=O)O)c(C)c1 (stereo not given in full)
The IC50 of the first is higher: greater than 1000 nM for the first, 62 nM for the second. The second is the more potent here.

`Cc1noc(C)c1S(=O)(=O)N[C@@H](CNC(=O)C1=NOC(CCCCNc2ncc[nH]2)C1)C(=O)O` (stereo not given in full) and `Cc1cc(C)c(S(=O)(=O)N[C@@H](CNC(=O)C2=NOC(CCNc3ncc[nH]3)C2)C(=O)O)c(C)c1` (stereo not given in full) are within 1.5-fold of each other in IC50: 73 nM for the first, 106 nM for the second.

Compared with `CN([C@@H](CNC(=O)C1=NOC(CCCCNc2ccccn2)C1)C(=O)O)S(=O)(=O)c1ccc(-c2ccccc2)cc1` (stereo not given in full), `O=C(NC[C@H](NS(=O)(=O)c1ccccc1)C(=O)O)C1=NOC(CCCCNc2ccccn2)C1` (stereo not given in full) is 1.6-fold lower in IC50: 130 nM for the first, 81 nM for the second. The second is the more potent here.

`Cc1cc(C)c(S(=O)(=O)N[C@@H](CNC(=O)C2=NOC(CCCC(=O)Nc3ncc[nH]3)C2)C(=O)O)c(C)c1` (stereo not given in full) and `Cc1cc(C)c(S(=O)(=O)N[C@@H](CNC(=O)C2=NOC(CCNC(=O)Nc3ncc[nH]3)C2)C(=O)O)c(C)c1` (stereo not given in full) are within 1.5-fold of each other in IC50: 31 nM for the first, 34 nM for the second.

Compared with `N=C(N)c1ccc(C2=NO[C@@H](CC(=O)NCCC(=O)O)C2)cc1`, `CC(C)c1ccc(S(=O)(=O)N[C@@H](CNC(=O)C2=NOC(CCCCNc3ccccn3)C2)C(=O)O)cc1` (stereo not given in full) is lower in IC50: greater than 100000 nM for the first, 170 nM for the second. The second is the more potent here.
